Measured values reported in ChEMBL document CHEMBL1129647, “Targeting delavirdine/atevirdine resistant HIV-1: identification of (alkylamino)piperidine-containing bis(heteroaryl)piperazines as broad spectrum HIV-1 reverse transcriptase inhibitors” (J Med Chem, 1996).

Tests used:
[1] = target: T1, Human immunodeficiency virus type 1 reverse transcriptase (Human immunodeficiency virus 1, UniProt Q72547)
[2] = target: T2, Human immunodeficiency virus type 1 reverse transcriptase (Human immunodeficiency virus 1, UniProt Q72547, P236L)
[3] = system: Human immunodeficiency virus 1; assay: Concentration required to inhibit P24 production by 90% against L-697661 of HIV-1 IIIB (Y181C); type: functional
[4] = system: Human immunodeficiency virus 1; assay: Concentration required to inhibit P24 production by 90% against U-90,152 of HIV-1 MF (P236L); type: functional
[5] = system: Human immunodeficiency virus 1; assay: Concentration required to inhibit P24 production by 90% against U-90,152 of HIV-1 IIIB (L100I, M230L); type: functional
[6] = target: T3, Human immunodeficiency virus type 1 reverse transcriptase (Human immunodeficiency virus 1, UniProt Q72547, Y181C)
[7] = Clearance at an iv dose of 15 mg/Kg and po dose of 30 mg/Kg; type: ADME, organism-based; conditions: in vivo
In short: (§1)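 Male Sprague-Dawley rats, fasted, dosed iv and po in a crossover design with a 1 week washout between treatments (N = 3). Compound was given as a solution in propylene glycol/water (80/20, v/v) acidified with a molar excess of methanesulfonic acid. Values are the iv clearance and the absolute oral bioavailability.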

[8] = Bioavailability (dose 15 mg/kg i.v. and 30 mg/kg p.o.); type: ADME, organism-based; conditions: in vivo, po
In short: as §1

[9] = system: Human immunodeficiency virus 1; assay: In vitro inhibition of recombinant HIV-1 IIIB mutant Y181C; type: functional, organism-based
[10] = target: T3, Human immunodeficiency virus type 1 reverse transcriptase; assay: Compound was tested for inhibition of HIV-1 Y181C reverse transcriptase using dTTP as substrate
[11] = system: Human immunodeficiency virus 1; assay: In vitro inhibition of recombinant HIV-1 IIIB mutant WT; type: functional, organism-based
[12] = target: T1, Human immunodeficiency virus type 1 reverse transcriptase; assay: Compound was tested for inhibition of HIV-1 WT reverse transcriptase using dTTP as substrate
[13] = target: T2, Human immunodeficiency virus type 1 reverse transcriptase; assay: Compound was tested for inhibition of HIV-1 P236L reverse transcriptase using dTTP as substrate
[14] = system: Human immunodeficiency virus 1; assay: In vitro inhibition of recombinant HIV-1 IIIB mutant P236L; type: functional, organism-based
[15] = target: T2, Human immunodeficiency virus type 1 reverse transcriptase; assay: Compound was tested for inhibition of HIV-1 P236L reverse transcriptase using poly(rA)300:oligo(dT)10 as substrate
[16] = target: T3, Human immunodeficiency virus type 1 reverse transcriptase; assay: Compound was tested for inhibition of HIV-1 Y181C cell line using poly(rA)300:oligo(dT)10 as substrate
In short: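 Kinetic inhibition study on homodimeric recombinant HIV-1 RTs (WT, P236L, Y181C), varying dTTP or poly(rA):(dT)10 template:primer. Base assay: 28 °C, 10 min, pH 8.3 Tris-HCl, 10 mM MgCl2, 60 mM NaCl, 2 mM DTT, 0.05% NP-40, [3H]TTP incorporation. TCA-precipitated product collected on glass fibre filters and counted. Ki values derived.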

[17] = target: T1, Human immunodeficiency virus type 1 reverse transcriptase; assay: Compound was tested for inhibition of HIV-1 WT reverse transcriptase using poly(rA)300:oligo(dT)10 as substrate
[18] = Bioavailability at an iv dose of 15 mg/Kg and po dose of 29.1 mg/Kg; type: ADME, organism-based; conditions: in vivo, read-out: Bioavailabiility
In short: as §1

[19] = system: Human immunodeficiency virus 1; assay: Concentration required to inhibit P24 production by 90% against L-697,661 of HIV-1IIIB(Y181c); type: functional
[20] = system: Human immunodeficiency virus 1; assay: Concentration required to inhibit P24 production by 90% against U-90,152 of HIV-1 MF(P236L); type: functional

| Structure (SMILES) | IC50 [1] [nM] | IC50 [2] [nM] | IC90 [3] [nM] | IC90 [4] [nM] | IC90 [5] [nM] | IC50 [6] [nM] | other results |
| --- | --- | --- | --- | --- | --- | --- | --- |
| CN(c1nc(F)ccc1NC(C)(C)C)C1CCN(C(=O)c2cc3cc(NS(C)(=O)=O)ccc3[nH]2)CC1 | 530 | 1900 | 440 | 2600 | 1600 | 720 | – |
| CCN(c1ncccc1NC(C)C)C1CCN(C(=O)c2cc3cc(NS(C)(=O)=O)ccc3[nH]2)CC1 | 250 | 200 | – | – | – | 400 | – |
| CCN(c1nc(F)ccc1NC(C)(C)C)C1CCN(C(=O)c2cc3cc(NS(=O)(=O)N4CCN(C)CC4)ccc3[nH]2)CC1 | 830 | 1090 | 150 | 290 | 290 | 2070 | clearance ([7]; rat): 61 mL/min/kg; bioavailability ([8]; rat): 54% |
| CC(C)Nc1cccnc1N(C)C1CCN(C(=O)c2cc3ccc(CO)cc3[nH]2)CC1 | 170 | 370 | – | – | – | 490 | – |
| CCN(c1ncccc1NC(C)C)C1CCN(C(=O)c2cc3cc(NC(=O)N4CCN(C)CC4)ccc3[nH]2)CC1 | 140 | 180 | 50 | 240 | 110 | 410 | clearance ([7]; rat): 50 mL/min/kg; bioavailability ([8]; rat): 21.3% |
| CCN(c1nc(F)ccc1NC(C)(C)C)C1CCN(C(=O)c2cc3cc(NC(=O)N4CCN(C)CC4)ccc3[nH]2)CC1 | – | – | 130 | 160 | 140 | – | IC50 [9]: 790 nM; clearance [7]: 16 mL/min/kg; Ki [10]: 2550 nM; IC50 [11]: 210 nM; Ki [12]: 1260 nM; Ki [13]: 2020 nM; IC50 [14]: 430 nM; Ki [15]: 1740 nM; Ki [16]: 3030 nM; Ki [17]: 1640 nM; bioavailability ([8]; eutheria): 42% |
| CCN(c1ncccc1NC(C)C)C1CCN(C(=O)c2cc3cc(NS(=O)(=O)N4CCN(C)CC4)ccc3[nH]2)CC1 | 380 | 570 | 170 | 300 | – | 770 | clearance ([7]; rat): 89 mL/min/kg; bioavailability ([8]; rat): 8% |
| CN(c1ncccc1NC(C)(C)C)C1CCN(C(=O)c2cc3cc(NS(C)(=O)=O)ccc3[nH]2)CC1 | – | – | 220 | 5400 | 830 | – | bioavailability [18]: 44% |
| CCCN(c1ncccc1NC(C)C)C1CCN(C(=O)c2cc3cc(NC(=O)N4CCN(C)CC4)ccc3[nH]2)CC1 | 190 | 400 | – | – | – | 860 | – |
| CC(C)Nc1cccnc1N(C)C1CCN(C(=O)c2cc3ccc(OCCOCCOCCO)cc3[nH]2)CC1 | 300 | 410 | – | – | – | 770 | – |
| CN(c1ncccc1NCC1CC1)C1CCN(C(=O)c2cc3cc(NS(C)(=O)=O)ccc3[nH]2)CC1 | 520 | 14600 | – | – | – | 2910 | – |
| CCN(c1nc(Cl)ccc1NC(C)(C)C)C1CCN(C(=O)c2cc3cc(NS(C)(=O)=O)ccc3[nH]2)CC1 | 1020 | 1520 | – | – | – | 3000 | IC90 [19]: > 300 nM; IC90 [20]: 240 nM |
| CCNc1cccnc1N(CC)C1CCN(C(=O)c2cc3cc(NS(=O)(=O)CC)ccc3[nH]2)CC1 | 400 | 260 | – | – | – | 480 | – |
| CCNc1cccnc1N(C(C)C)C1CCN(C(=O)c2cc3cc(NS(C)(=O)=O)ccc3[nH]2)CC1 | 380 | 2600 | – | – | – | 3600 | – |
| CCCN(c1ncccc1NC(C)C)C1CCN(C(=O)c2cc3cc(NS(C)(=O)=O)ccc3[nH]2)CC1 | 240 | 240 | 60 | 220 | – | 610 | – |
| CC(C)Nc1cccnc1N(C1CC1)C1CCN(C(=O)c2cc3ccccc3[nH]2)CC1 | 700 | 590 | – | – | – | 2310 | – |
| CCc1cc(NCc2nc3c(Cl)ccc(Cl)c3o2)c(O)nc1C [L-697661] | 800 | 110 | > 10000 | 430 | 4000 | > 60000 | – |
